Tests used:
Plasmodium falciparum [1] = assay: Antiplasmodial activity against chloroquine-resistant Plasmodium falciparum W2 after 72 hrs by LDH assay; assay type: functional, organism-based; conditions: W2, 72 h
How it was run: (§1)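 P. falciparum grown in human A+ red cells at 5% hematocrit in RPMI 1640 with 1% AlbuMaxII, 0.01% hypoxanthine, 20 mM Hepes and 2 mM glutamine, at 37 °C under 1% O2/5% CO2/94% N2. Compounds dissolved in water or DMSO and diluted in medium. Growth read by pLDH. Values are mean ± SD of three experiments run in duplicate.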

Plasmodium falciparum [2] = assay: Antiplasmodial activity against chloroquine-sensitive Plasmodium falciparum D10 after 72 hrs by LDH assay; assay type: functional, organism-based; conditions: D10, 72 h; how it was run: as §1

| Compound | IC50 (Plasmodium falciparum [1]) | IC50 (Plasmodium falciparum [2]) |
| --- | --- | --- |
| CC(=O)O[C@H]1CC(=O)C(C)(C)[C@@H]2C[C@@H](OC(C)=O)[C@@]3(C)C4=CC[C@@H]([C@@H]5COC(O)C5)[C@]4(C)CC[C@@H]3[C@@]12C (some centres undefined) [NEEMFRUITIN A] | 1.74 µM | 2.82 µM |
| CC(=O)O[C@@H]1C[C@H]2C(C)(C)C(=O)C=C[C@]2(C)[C@H]2CC[C@]3(C)C(=CC(=O)[C@H]3[C@@H]3COC(O)C3)[C@@]21C (some centres undefined) [DESMETHYLLIMOCIN B] | 2.59 µM | 4.8 µM |
| CC(=O)O[C@@H]1C[C@H]2C(C)(C)C(=O)C=C[C@]2(C)[C@H]2CC[C@]3(C)C(=CC[C@H]3[C@H]3CO[C@@H]([C@H](O)C(C)(C)O)C3)[C@@]21C [PROTOXYLOCARPIN G] | 2.4 µM | 5 µM |
| CC(=O)O[C@H]1O[C@@H]([C@@H]2OC2(C)C)C[C@H]1[C@@H]1CC=C2[C@]3(C)[C@H](O)C[C@H]4C(C)(C)C(=O)C=C[C@]4(C)[C@H]3CC[C@]21C [NEEMFRUITIN B] | 9.98 µM | 9.49 µM |
| CC(=O)O[C@@H]1C[C@H]2C(C)(C)C(=O)C=C[C@]2(C)[C@H]2CC[C@]3(C)C(=CC(=O)[C@H]3c3ccoc3)[C@@]21C [AZADIRADIONE] | 3.4 µM | 5.96 µM |
| CC(=O)O[C@@H]1C[C@H]2C(C)(C)C(=O)C=C[C@]2(C)[C@H]2CC[C@@]3(C)[C@H](c4ccoc4)C(=O)[C@H]4O[C@]43[C@@]21C [EPOXYAZADIRADIONE] | 2.16 µM | 3.3 µM |
| CC(=O)O[C@@H]1C[C@H]2C(C)(C)C(=O)C=C[C@]2(C)[C@H]2CC[C@]3(C)C(=CC[C@H]3c3ccoc3)[C@@]21C [AZADIRONE] | 1.21 µM | 1.63 µM |
| CC(=O)O[C@@H]1C[C@H]2C(C)(C)C(=O)C=C[C@]2(C)[C@H]2CC[C@@]3(C)[C@H](c4ccoc4)OC(=O)[C@H]4O[C@]43[C@@]21C [GEDUNIN] | 1.31 µM |  |
| CC1(C)C(=O)C=C[C@]2(C)[C@H]3CC[C@@]4(C)[C@H](c5ccoc5)OC(=O)[C@H]5O[C@]54[C@]3(C)[C@H](O)C[C@@H]12 [DEACETYLGEDUNIN] | 3.29 µM | 5.14 µM |
| CC(=O)O[C@@H]1C[C@H]2C(C)(C)C(=O)C=C[C@]2(C)[C@H]2CC[C@]3(C)C(=CC[C@H]3[C@H]3COC(O)(C(C)(C)O)[C@H](O)C3)[C@@]21C (some centres undefined) [SPICATIN] | 2.74 µM | 5.4 µM |

Source: ChEMBL document CHEMBL1212893, “Antiplasmodial triterpenoids from the fruits of neem, Azadirachta indica” (J Nat Prod, 2010)
